Test results reported in ChEMBL document CHEMBL4689842, “EUbOPEN Chemogenomics Library wave 1” (2021).
“And” between values parts separate entries of the source, which are not always exact repeats. Equal values may be shown once.

Columns and labels:
U2OS [1] = assay: Incucyte cell viability with U2OS; format: toxicity, cell-based; details: human, 10 µM, compound concentration 10 uM; also: filed as whole numbers so only -1 and 0 and 1 occur
U2OS [2] = assay: Multiplex assay against U2OS; format: toxicity, cell-based; details: human
Method in brief: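 On a CQ1 microscope at 37°C and 5% CO2, live cells were imaged after compound addition. They had been stained at seeding with Hoechst33342, BioTracker Green Microtubule Cytoskeleton Dye, MitoTracker Red and Annexin V Alexa Fluor 680. CellPathfinder machine-learning gating assigned cells to Hoechst high-intensity objects or normal cells, normal cells to healthy, pyknosed or fragmented nuclei, and pyknosed cells to mitotic or apoptotic. Tubulin, mitochondrial-mass and membrane-permeability phenotypes are per cents of healthy-nucleus cells.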

[3] = 12 h, 1 µM, compound concentration 1 uM, replicate 1
[4] = 12 h, 1 µM, compound concentration 1 uM, replicate 2
[5] = 12 h, 10 µM, compound concentration 10 uM, replicate 1
[6] = 12 h, 10 µM, compound concentration 10 uM, replicate 2
[7] = 24 h, 1 µM, compound concentration 1 uM, replicate 1
[8] = 24 h, 1 µM, compound concentration 1 uM, replicate 2
[9] = 24 h, 10 µM, compound concentration 10 uM, replicate 1
[10] = 24 h, 10 µM, compound concentration 10 uM, replicate 2
[11] = 48 h, 10 µM, compound concentration 10 uM, replicate 1
[12] = 48 h, 10 µM, compound concentration 10 uM, replicate 2

c1ccc(-c2oc3ncnc(NC[C@@H]4CCCO4)c3c2-c2ccccc2)cc1
Growth Rate (U2OS [1]; 0 h, replicate number 1, timepoint 0 hours): 1
Growth Rate (U2OS [1]; 0 h, replicate number 2, timepoint 0 hours): 0
Growth Rate (U2OS [1]; 6 h, replicate number 1, timepoint 6 hours): 1
Growth Rate (U2OS [1]; 12 h, replicate number 1, timepoint 12 hours): 0
Growth Rate (U2OS [1]; 12 h, replicate number 2, timepoint 12 hours): 1
Growth Rate (U2OS [1]; 18 h, replicate number 1, timepoint 18 hours): 0
Growth Rate (U2OS [1]; 24 h, replicate number 1, timepoint 24 hours): 0
Growth Rate (U2OS [1]; 24 h, replicate number 2, timepoint 24 hours): 1
Population Apoptotic (%) (U2OS [2]; [3]): 68% and 50%
Population Fragmented Nuclei (%) (U2OS [2]; [3]): 4%
Population Healthy Nuclei (%) (U2OS [2]; [3]): 86% and 84%
Population Mitochondria Different-Phenotype (%) (U2OS [2]; [3]): 12% and 18%
Population Mitotic Cells (%) (U2OS [2]; [3]): 31% and 50%
Population Normal (%) (U2OS [2]; [3]): 98% and 95%
Population Pyknosed Nuclei (%) (U2OS [2]; [3]): 9% and 8%
Total Cell Count (U2OS [2]; [3]): 173 and 152
Population Apoptotic (%) (U2OS [2]; [4]): 66% and 25%
Population Fragmented Nuclei (%) (U2OS [2]; [4]): 6%
Population Healthy Nuclei (%) (U2OS [2]; [4]): 90%
Population Hoechst High Intensity Objects (%) (U2OS [2]; [4]): 10% and 18%
Population Mitochondria Different-Phenotype (%) (U2OS [2]; [4]): 17% and 35%
Population Mitotic Cells (%) (U2OS [2]; [4]): 33% and 75%
Population Normal (%) (U2OS [2]; [4]): 89% and 81%
Population Pyknosed Nuclei (%) (U2OS [2]; [4]): 7% and 4%
Total Cell Count (U2OS [2]; [4]): 137 and 107
Population Apoptotic (%) (U2OS [2]; [5]): 78%
Population Fragmented Nuclei (%) (U2OS [2]; [5]): 12%
Population Healthy Nuclei (%) (U2OS [2]; [5]): 64%
Population Hoechst High Intensity Objects (%) (U2OS [2]; [5]): 10%
Population Membrane Permeable-Phenotype (%) (U2OS [2]; [5]): 20%
Population Mitochondria Different-Phenotype (%) (U2OS [2]; [5]): 82%
Population Mitotic Cells (%) (U2OS [2]; [5]): 21%
Population Normal (%) (U2OS [2]; [5]): 89%
Population Pyknosed Nuclei (%) (U2OS [2]; [5]): 22%
Population Tubulin-Different-Phenotype (%) (U2OS [2]; [5]): 93%
Total Cell Count (U2OS [2]; [5]): 137
Population Apoptotic (%) (U2OS [2]; [6]): 87%
Population Fragmented Nuclei (%) (U2OS [2]; [6]): 14%
Population Healthy Nuclei (%) (U2OS [2]; [6]): 71%
Population Hoechst High Intensity Objects (%) (U2OS [2]; [6]): 6%
Population Membrane Permeable-Phenotype (%) (U2OS [2]; [6]): 34%
Population Mitochondria Different-Phenotype (%) (U2OS [2]; [6]): 56%
Population Mitotic Cells (%) (U2OS [2]; [6]): 12%
Population Normal (%) (U2OS [2]; [6]): 93%
Population Pyknosed Nuclei (%) (U2OS [2]; [6]): 14%
Population Tubulin-Different-Phenotype (%) (U2OS [2]; [6]): 95%
Total Cell Count (U2OS [2]; [6]): 61
Population Apoptotic (%) (U2OS [2]; [7]): 59% and 70%
Population Fragmented Nuclei (%) (U2OS [2]; [7]): 6%
Population Healthy Nuclei (%) (U2OS [2]; [7]): 79% and 90%
Population Hoechst High Intensity Objects (%) (U2OS [2]; [7]): 2% and 3%
Population Mitochondria Different-Phenotype (%) (U2OS [2]; [7]): 26% and 22%
Population Mitotic Cells (%) (U2OS [2]; [7]): 40% and 30%
Population Normal (%) (U2OS [2]; [7]): 97% and 96%
Population Pyknosed Nuclei (%) (U2OS [2]; [7]): 13% and 5%
Population Tubulin-Different-Phenotype (%) (U2OS [2]; [7]): 83%
Total Cell Count (U2OS [2]; [7]): 198 and 202
Population Fragmented Nuclei (%) (U2OS [2]; [8]): 4% and 8%
Population Healthy Nuclei (%) (U2OS [2]; [8]): 77% and 87%
Population Hoechst High Intensity Objects (%) (U2OS [2]; [8]): 6% and 8%
Population Mitochondria Different-Phenotype (%) (U2OS [2]; [8]): 19% and 29%
Population Normal (%) (U2OS [2]; [8]): 93% and 91%
Total Cell Count (U2OS [2]; [8]): 153 and 143
Population Apoptotic (%) (U2OS [2]; [9]): 82%
Population Fragmented Nuclei (%) (U2OS [2]; [9]): 8%
Population Healthy Nuclei (%) (U2OS [2]; [9]): 68%
Population Hoechst High Intensity Objects (%) (U2OS [2]; [9]): 12%
Population Membrane Permeable-Phenotype (%) (U2OS [2]; [9]): 34%
Population Mitochondria Different-Phenotype (%) (U2OS [2]; [9]): 74%
Population Mitotic Cells (%) (U2OS [2]; [9]): 17%
Population Normal (%) (U2OS [2]; [9]): 87%
Population Pyknosed Nuclei (%) (U2OS [2]; [9]): 23%
Population Tubulin-Different-Phenotype (%) (U2OS [2]; [9]): 95%
Total Cell Count (U2OS [2]; [9]): 138
Population Apoptotic (%) (U2OS [2]; [10]): 100%
Population Fragmented Nuclei (%) (U2OS [2]; [10]): 14%
Population Hoechst High Intensity Objects (%) (U2OS [2]; [10]): 10%
Population Membrane Permeable-Phenotype (%) (U2OS [2]; [10]): 21%
Population Mitochondria Different-Phenotype (%) (U2OS [2]; [10]): 56%
Population Mitotic Cells (%) (U2OS [2]; [10]): 0%
Population Normal (%) (U2OS [2]; [10]): 90%
Population Pyknosed Nuclei (%) (U2OS [2]; [10]): 16%
Population Tubulin-Different-Phenotype (%) (U2OS [2]; [10]): 81%
Total Cell Count (U2OS [2]; [10]): 60
Population Apoptotic (%) (U2OS [2]; [11]): 70%
Population Fragmented Nuclei (%) (U2OS [2]; [11]): 15%
Population Healthy Nuclei (%) (U2OS [2]; [11]): 57%
Population Hoechst High Intensity Objects (%) (U2OS [2]; [11]): 5%
Population Membrane Permeable-Phenotype (%) (U2OS [2]; [11]): 41%
Population Mitochondria Different-Phenotype (%) (U2OS [2]; [11]): 61%
Population Mitotic Cells (%) (U2OS [2]; [11]): 29%
Population Normal (%) (U2OS [2]; [11]): 94%
Population Pyknosed Nuclei (%) (U2OS [2]; [11]): 26%
Population Tubulin-Different-Phenotype (%) (U2OS [2]; [11]): 89%
Total Cell Count (U2OS [2]; [11]): 134
Population Apoptotic (%) (U2OS [2]; [12]): 77%
Population Fragmented Nuclei (%) (U2OS [2]; [12]): 12%
Population Healthy Nuclei (%) (U2OS [2]; [12]): 75%
Population Hoechst High Intensity Objects (%) (U2OS [2]; [12]): 10%
Population Membrane Permeable-Phenotype (%) (U2OS [2]; [12]): 62%
Population Mitochondria Different-Phenotype (%) (U2OS [2]; [12]): 27%
Population Mitotic Cells (%) (U2OS [2]; [12]): 22%
Population Normal (%) (U2OS [2]; [12]): 90%
Population Pyknosed Nuclei (%) (U2OS [2]; [12]): 12%
Population Tubulin-Different-Phenotype (%) (U2OS [2]; [12]): 72%
Total Cell Count (U2OS [2]; [12]): 80
